# Lung fibro prol – blocks proliferation of human lung fibroblasts | LL 47 human lung fibroblast viability, ATP luminescence; hits give low values | viability, % at 10 µM | actives 1.1% (n = 85,000) | AID 719;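 active = viability at or below 50% in the single dose screen; inactive = viability above 50%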;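 also: compound exposure lasted 72 h before the ATP readout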
#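 material = human LL 47 lung fibroblast cells | dosing = compounds added from tenfold dosing solution, 0.1% DMSO final | timing = overnight cell rest, 72 h compound treatment at 37 °C | measured by = CellTiter-Glo luminescence measuring cellular ATP | evaluation = % viability versus median cells-only luminescence | control set = cell-only wells, no compound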
# bCat KO growth – beta-catenin-lacking colon tumor cell growth suppression | HCT116 beta-catenin knockout viability, CellTiter-Glo, 60 h; hits give low values | actives 1.5% (n = 140,000) | viability, % at 10 µM;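 active = viability at or under a set limit, the compound median less 4 SD, cut at about 6% in these data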
# HUVEC prolif 384 – human endothelial cell proliferation inhibition; HUVEC proliferation, CellTiter-Glo luminescence, 72 h; hits give low values; viability, % at 10 µM (by protocol); actives 1.1% (n = 86,000); AID 648;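 active = viability at or below 30%; inactive = viability above 30%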
# H69AR inhibit – blocks growth of human H69AR lung tumor cells | H69AR lung tumor viability, ATP luminescence, 72 h; hits give low values | viability, % at 10 µM | actives 6% (n = 85,000) | AID 598;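 active = viability at or below 40%; inactive = viability above 40%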;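 also: multidrug resistant small cell line overexpressing MRP-1 efflux transporter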
# PTEN del growth – PTEN-deleted cell growth suppression | HCT116 PTEN-null viability, CellTiter-Glo, 60 h; hits give low values | viability, % at 10 µM | actives 1.2% (n = 140,000) | AID 827;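 active = viability at or below a set limit, 4 SD under the median of all tested compounds, cut at about 3.7% in these data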;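 also: PTEN knockout HCT116 line with beta catenin targeted HCT116 as companion control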
# Hits are given with their value; . = inactive; / = not tested or not shown. Shown is part of a subset that was picked to be rich in hits.
SMILES,Lung fibro prol,bCat KO growth,HUVEC prolif 384,H69AR inhibit,PTEN del growth
Cc1cc(NC(=O)c2ccc(S(=O)(=O)N3CCCC3)cc2)nc2c1c(=O)oc1ccccc12,.,.,.,18.4,.
CCC(C)(C)C1CCc2c(sc(NC(=O)c3cccs3)c2C(N)=O)C1 (stereo not drawn),.,.,.,.,.
COc1ccc(Br)cc1CNC(C)c1ccccc1 (stereo not drawn),/,.,/,/,.
COc1ccc(-c2csc(Nc3ncccc3C)n2)cc1OC,.,.,.,.,.
CNc1nc(C)c(C#N)cc1C(C)=O,.,.,.,.,.
CCCCc1c(C)c(C#N)c2nc3ccccc3n2c1Cl,/,1.3,/,/,1.1
CCCCOc1ccc(-c2c(C#N)c(N)nc(SCC(N)=O)c2C#N)cc1,/,.,.,35,.
COc1cccc([C@@H]2Oc3ccc(OC)cc3C(=O)[C@H]2OC(=O)N[C@H](C)C2CCCCC2)c1,/,.,/,/,.
CC(C)[C@@H]1N[C@]2(C(=O)Nc3ccccc32)[C@@H]2C(=O)N(c3cccc(C(F)(F)F)c3)C(=O)[C@@H]21,.,.,.,.,.
Oc1ccc(N=C/C=C/c2cccc(Br)c2)cc1-c1nc2ccccc2s1,/,5.1,/,/,.
CCOc1ccc(NC(=O)CN2C(=O)COc3ccc(Cl)cc32)cc1,.,.,.,.,.
COc1ccccc1CNC(=O)C(C)NS(=O)(=O)c1ccccc1 (stereo not drawn),.,.,.,.,.
COc1ccc(CCNC(=O)COc2ccc(S(=O)(=O)NC(C)C)cc2Cl)cc1OC,/,.,/,/,.
Cc1ccc(C(O)(c2ccccc2)c2ccccc2C(C)N(C)C)c(C)c1 (stereo not drawn),/,3.5,/,/,1.8
O=C(N/N=C/C1CC2CCC1C2)c1ccc2c(c1)OCO2 (stereo not drawn),/,.,/,/,.
CCOc1cc(-n2cnnn2)c(OCC)cc1NC(=O)c1cc2ccc(N(CC)CC)cc2oc1=O,.,/,.,13,/
CCCCOc1ncnc2c1[nH]c1ccc(OC)cc12,.,.,.,.,.
CC(C)(c1ccccc1)c1ccc(OCCCNCCO)cc1,.,1.8,26,0.9,.
O=c1c2ccccc2sn1-c1ccc(S(=O)(=O)N2CCCC2)cc1,/,.,/,/,.
CN(C(=O)COc1ccc(C(C)(C)C)cc1)C1CCS(=O)(=O)C1 (stereo not drawn),.,.,.,.,.
CCOC(=O)N1CCc2c(sc(NC(=O)c3ccc(S(=O)(=O)N4CCCC4)cc3)c2C#N)C1,38,.,.,13,.
CCCn1c(=O)[nH]c2ccccc21,.,.,.,.,.
CCOC(=O)C1CCN(C(=O)Nc2ccc3nc(-c4ccco4)c(-c4ccco4)nc3c2)CC1,.,.,.,38,.
CC(C)=CCC/C(C)=C/CC(C)(C)CNCCN1CCNCC1,1.7,1.1,1.5,0.6,1.2
O=C(O)CCC(=O)NNc1ccccc1[N+](=O)[O-],/,.,/,/,.
SMILES,Lung fibro prol,bCat KO growth,HUVEC prolif 384,H69AR inhibit,PTEN del growth
O=c1[nH]c(=O)n(Cc2ccccc2)c2nc(-c3ccc(Oc4ccc(F)cc4)c([N+](=O)[O-])c3)n(CCO)c12,/,0.8,/,/,1.1
Cc1nn(Cc2cccc(C(=O)Nc3ccn(Cc4ccccc4F)n3)c2)c(C)c1[N+](=O)[O-],/,.,/,/,.
Cc1c(C=O)c(C=O)c(C)n1Cc1ccccc1,47.8,.,.,38.5,.
CCOC(=O)c1sc2nc(SCC#N)n(CC3CCCO3)c(=O)c2c1C (stereo not drawn),.,6.0,.,.,.
COc1ccccc1-c1nnc(NC(=O)c2ccc(S(=O)(=O)N(C)C)cc2)o1,.,.,.,.,.
Cc1ccc(-c2noc(CCC(=O)NC3CCN(Cc4ccccc4)CC3)n2)cc1,.,.,.,.,.
CCC(=O)NC(=S)NNC(=O)c1ccc(OC)cc1,/,.,/,/,.
COc1cc(SC#N)ccc1N=Cc1c(C)[nH]n(-c2ccc(Cl)cc2)c1=O,/,.,/,/,.
O=S(=O)(CCN1CCN(C(c2ccccc2)c2ccccc2)CC1)C(F)(F)F,.,.,.,4.4,.
Cc1[nH][nH]c(=O)c1C(c1ccc(-c2ccc(Cl)cc2Cl)o1)c1c(C)[nH][nH]c1=O,/,.,/,/,.
Cc1cc(NCCCN2CCOCC2)n2nc(C)c(-c3ccc(F)cc3)c2n1,.,.,.,15.4,.
FC(F)(F)c1cc(C(F)(F)F)c2ccc(N3CCN(c4ccc(Cl)cc4)CC3)nc2n1,/,.,/,/,.
Cc1cc(C)c(S(=O)(=O)N2CCOC2CNC(=O)C(=O)NCCc2c[nH]c3ccccc23)c(C)c1 (stereo not drawn),/,.,/,/,.
Cc1oc(-c2cccc(Cl)c2)nc1CN1CCC(C(=O)N2CCN(c3ccccc3F)CC2)CC1,.,/,15.7,5.8,/
COC(=O)c1c(NC(=O)c2ccccc2)sc2c1CC(C)(C)OC2,.,.,.,35.7,.
CCOC(=O)c1ccccc1NC(=O)COC,.,.,.,.,.
Cc1cccc(NC(=O)CSc2nc3ccccc3o2)c1,/,.,/,/,.
Cc1cccc(NC(=S)N/N=C2\CC(C)(C)Oc3ccc(O)cc32)c1,/,3.9,/,/,3.8
CC1(C)NC(=O)N(CCOCCOc2ccc3ccccc3c2Br)C1=O,.,.,.,33,.
COc1ccc(C(=S)Nc2ccc(C)cc2)cc1,/,.,/,/,.
CC(=O)c1c(C)[nH]c(C(=O)CSc2nnc(-c3ccco3)n2Cc2ccccc2)c1C,.,.,.,39,.
Cc1ccc(NC(=O)COC(=O)c2ccn(C)n2)cc1,.,.,.,.,.
Cc1ccc(Nc2nc(N)nc(CSc3nc(C)cc(C)n3)n2)cc1,.,.,.,.,.
C/C(CC1CC2=C(CC1(C)C)C(C)(C)CCC2)=N\NC(N)=S (stereo not drawn),.,.,.,23,.
O=C1CCCC(O)=C1C(C#Cc1ccccc1)C1=C(O)CCCC1=O,.,.,.,7.3,.
SMILES,Lung fibro prol,bCat KO growth,HUVEC prolif 384,H69AR inhibit,PTEN del growth
Oc1ccc(C=Nc2ccc3ncccc3c2)c(O)c1,.,1.9,.,.,1.7
Cc1ccc(C(C[N+](=O)[O-])c2c(-c3ccccc3O)[nH][nH]c2=O)cc1 (stereo not drawn),/,3.5,/,/,3.6
O=C(Nc1ccc(Cl)cc1)Nc1nnc(-c2ccncc2)s1,/,4.3,/,/,2.1
COc1ccc(N(C)S(=O)(=O)c2cccc3cccnc23)c(OC)c1,.,.,.,17,.
O=C(CCn1c2c(c3ccccc31)CCCC2)NNC(=O)c1ccc([N+](=O)[O-])cc1,/,.,/,/,.
COc1ccc(-c2cc(-c3ccccc3O)[nH]n2)cc1OC,.,.,.,.,.
O=C(Cn1cc2c(n1)CCCCC2)N1CCc2ccccc21,/,.,/,/,.
COc1cccc2sc(N3CCN(c4nc5ccccc5s4)CC3)nc12,.,1.8,26,3.2,2.4
O=C(Nc1nc(COc2ccccc2)cs1)C12CC3CC(CC(C3)C1)C2,.,.,.,39,.
Cc1ccc(-c2nc3cccnc3o2)cc1NC(=O)COc1ccc(Cl)cc1C,.,.,.,6.9,.

# Bioassay records (PubChem BioAssay)
